# Bioassay records as filed in PubChem BioAssay.
# SIAE primary – inhibitors of human sialic acid acetylesterase SIAE; SIAE FP-Rh probe binding, fluorescence polarization; inhibition, % at 9.66 µM; hit rate 0.69% among 370,000;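 active means inhibition above a cutoff: mean of compounds within the control limits plus 3 SD of those, cut at about 17% in these data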;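 further: 0% = plate median of compound wells and 100% = probe without SIAE protein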
# Target sequence (Q9HAT2 whole entry, looked up): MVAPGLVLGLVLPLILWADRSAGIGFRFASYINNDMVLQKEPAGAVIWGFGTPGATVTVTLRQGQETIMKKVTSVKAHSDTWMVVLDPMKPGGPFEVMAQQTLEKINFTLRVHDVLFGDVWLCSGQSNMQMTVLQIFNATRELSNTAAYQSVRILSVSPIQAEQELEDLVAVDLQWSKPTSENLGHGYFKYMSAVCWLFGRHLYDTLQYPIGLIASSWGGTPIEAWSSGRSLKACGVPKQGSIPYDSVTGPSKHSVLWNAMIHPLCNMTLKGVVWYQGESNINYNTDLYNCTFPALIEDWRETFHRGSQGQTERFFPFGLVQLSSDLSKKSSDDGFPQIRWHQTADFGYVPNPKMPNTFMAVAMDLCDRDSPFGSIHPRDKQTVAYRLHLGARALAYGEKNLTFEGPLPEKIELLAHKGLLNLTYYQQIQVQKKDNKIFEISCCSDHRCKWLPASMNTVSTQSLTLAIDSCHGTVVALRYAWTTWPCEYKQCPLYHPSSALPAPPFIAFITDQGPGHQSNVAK
# ABHD4 inh – inhibitors of mouse ABHD4; hit rate 0.54% among 370,000; inhibition, % at 8.92 µM; Q8VD66; purified mABHD4, FP-Rh probe fluorescence polarization;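 active means inhibition exceeding the mean over every tested compound plus 3 SD, cut at about 30% in these data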;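 further: 0% = plate median of compound wells and 100% = S159A mutant with DMSO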
#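 Assay system: mouse ABHD4 enzyme, wild type / Also added: fluorescent activity-based probe FP-Rh / Doses: single nominal dose of 8.92 µM, 0.89% DMSO final / Timing: 45 min compound pre-incubation plus 60 min probe step, 25 °C / Signal: FP readout, ex 525 nm / em 598 nm / Control set: S159A mutant/DMSO as 100%, compound-well median as 0%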
# PRMT1 inh – blocks human protein arginine methyltransferase 1; AID 652257; recombinant PRMT1, activity-based probe fluorescence polarization; hit rate 1.3% among 370,000; Q99873; inhibition, % at 2.79 µM;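 active means inhibition above about 21% made by adding two undisclosed values, limit read from the data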
# TCR-CD3 inh – human TCR-CD3 binding inhibition | TAMRA-labeled TCR probe fluorescence, biochemical | inhibition, % at 9.4 µM | hit rate 0.37% among 360,000 | AID 651800; in the data active means inhibition above about 19%;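 further: recombinant mutant TCR 2C K166C tagged with TAMRA read by polarization; 0% = receptor in buffer alone and 100% = receptor with positive control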
# HTRA1 inhibitor – HTRA1 (human) protease inhibition | AID 504803 | hit rate 0.5% among 340,000 | Q92743 | inhibition, % at 5.96 µM | recombinant HTRA1, FP-rhodamine activity-based probe, fluorescence polarization; in the data active means inhibition above about 36%;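 further: 0% = enzyme with DMSO and 100% = wells lacking enzyme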
# HTRA1 inh conf – confirmation of human HTRA1 inhibitors; shares compounds with HTRA1 inhibitor; recombinant HTRA1, FP-rhodamine activity-based probe, fluorescence polarization; inhibition, % at 5.96 µM; hit rate 66% among 1,600; AID 540248;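 active means mean inhibition over three repeats above a set limit taken from the earlier primary screen, cut at about 37% in these data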;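 further: 0% = HTRA1 with DMSO and 100% = wells lacking HTRA1; inhibitors block probe binding so polarization drops and inhibition rises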
# Starred values were filed as active, the others as inactive; . = no result given. Rows were chosen to be rich in hits. Some 2.7% of all compounds tested hit in one or more screens of this group.
SMILES,SIAE primary,ABHD4 inh,PRMT1 inh,TCR-CD3 inh,HTRA1 inhibitor,HTRA1 inh conf
Cc1c(C(=O)NCc2ccco2)oc2ccc(Br)cc12,10,-19,2,2,-21,.
O=C(CN1CCN(Cc2ccccc2Cl)CC1)N/N=C\c1ccccc1F,-4,-8,-4,.,.,.
CCc1nnc(NC(=O)CSc2nc3[nH]c(=O)cc(O)c3s2)s1,4,6,7,3,-5,.
Cn1ncc(Cl)c1C(=O)N1CCC(Cc2ccccc2)CC1,-6,-14,7,-14,-1,.
CCc1c(O)nc(SCC(=O)Nc2ccccc2)n(-c2ccccc2)c1=O,3,-5,18,0,5,.
CC1CCCN(CCC(=O)c2ccc(Br)cc2)C1 (centres undefined),-2,5,6,0,2,.
O=[N+]([O-])c1cc2c(cc1C=Nc1ccccc1)OCO2,.,.,.,.,51*,4
OCCN1CCN(Cc2cc(Cl)c3cccnc3c2O)CC1,4,4,3,6,52*,54*
COc1cc2c(cc1OC)n(CC(=O)NC1CCCCCC1)n1c(C)cc(=O)nc21,1,1,-1,7,7,.
CCOC(=O)N1CCN(c2c(NCc3ccccc3Cl)c(=O)c2=O)CC1,-4,0,-9,2,4,.
CN=c1scc(-c2ccc([N+](=O)[O-])cc2)n1/N=C/c1ccco1,11,-1,1,0,17,.
Nc1nc(-c2ccccn2)nc(N)c1Cc1ccc(Cl)cc1Cl,-10,8,0,-4,39*,35
COc1ccc(Nc2nc(NC(C)(C)C)nc(N3CCOCC3)n2)c(OC)c1,3,6,-1,4,-4,.
CCCCC(=O)NC(c1ccc(N(C)C)cc1)c1ccc2cccnc2c1O (centres undefined),14,20,-3,3,46*,61*
CC(C)(C)c1ccc(O)c(N=Cc2cc(Br)ccc2O)c1,8,18,21*,9,41*,42*
CCOC(=O)/C(=N\Nc1ccc(OC)cc1)c1csc(Nc2ccccc2)n1,15,13,-2,5,43*,28
COc1ccc(C(NC(C)=O)c2cc(Cl)c3cccnc3c2O)cc1OC (centres undefined),15,6,0,-2,42*,56*
NC(=O)c1ccc(-c2ccc(Br)cc2)o1,-5,-1,1,0,-8,.
CC1CC(C)(C)N2C(=O)C3(Nc4ccccc4S3)c3cccc1c32 (centres undefined),.,.,.,.,5,.
COc1cc(C2Nc3c(F)cccc3C3C=CCC32)cc(Br)c1OC (centres undefined),4,5,19,1,-4,.
CCOC(=O)c1[nH]c2ccc(Br)cc2c1NC(=O)CCN1CCOCC1,-3,-12,6,-3,5,.
O=C(CCn1nnc2ccccc21)N1CCN(c2cccc(C(F)(F)F)c2)CC1,2,-2,-7,.,.,.
COc1ccc(-c2nn(-c3ccccc3)cc2/C=N/N2C(=O)CSC2=S)cc1,-1,22,8,9,68*,53*
Cc1ccc2nc(-c3cc(N)cc(N)c3)oc2c1,0,16,-4,0,37*,22
COc1cccc(/C=N/Nc2ncnc3scc(-c4ccccc4)c23)c1O,3,8,-2,4,45*,2
SMILES,SIAE primary,ABHD4 inh,PRMT1 inh,TCR-CD3 inh,HTRA1 inhibitor,HTRA1 inh conf
Cc1ccc(N=Nc2ccc(O)c3ncccc23)cc1,3,16,-1,5,50*,70*
Cc1cc(N=Nc2ccccc2)c(NCC(O)C(O)C(O)CO)cc1C (centres undefined),4,14,6,-7,45*,39*
CCOC(=O)C1CCCN(C2=C(NS(=O)(=O)c3ccc(Br)cc3)C(=O)c3ccccc3C2=O)C1 (centres undefined),13,25,14,3,46*,62*
CC(=O)c1ccc(-n2c(CCC(=O)O)ccc2-c2ccccc2)cc1,5,0,2,0,5,.
CCCC(=O)NC(c1ccc(Cl)cc1)c1ccc2cccnc2c1O (centres undefined),13,18,-4,-8,46*,48*
O=C(NCCc1ccc(O)c(O)c1)C1COc2ccccc2O1 (centres undefined),5,28,13,5,40*,61*
CCc1nc2ccc(C(=O)Nc3cc(-c4ccccc4)ccc3OC)cn2c1N(C)CCCc1ccccc1,1,16,-1,0,.,.
CCN(Cc1ccccc1)c1ccccc1,3,2,1,3,0,.
Cc1ccccc1Nc1nc(N)nc(COC(=O)c2ccco2)n1,4,-6,-2,-2,7,.
C/C(=N\NC(=O)CSc1nc2ccccc2o1)c1cccc(O)c1,4,8,14,8,51*,-1
CCN(CC)S(=O)(=O)c1cccc(C(=O)N/N=C2\CC(=O)CC(C)(C)C2)c1,2,2,17,-2,8,.
CCCOc1ccc(N)cc1N,15,22,16,5,56*,13
O=C1C=CC(=O)N1c1ccc(Nc2ccccc2)cc1,7,21,11,-25,53*,18
O=C(Nc1ccc2nc(-c3ccco3)c(-c3ccco3)nc2c1)N1CCN(c2ccccn2)CC1,22*,30*,48*,34*,43*,-21
CN=c1scc(-c2ccc(F)cc2)n1/N=C/c1ccc(O)c(O)c1,6,33*,5,5,64*,69*
CCOc1ccc2nc3cc(N=Nc4ccc(N)nc4N)ccc3c(N)c2c1,.,.,.,.,47*,70*
Oc1ccc(CN2CCc3ccccc3C2)c2cccnc12,5,5,-8,2,59*,65*
Cc1ccc(/C=C/C(=O)NCCc2c[nH]c3ccccc23)o1,-1,-2,5,9,-7,.
COc1cc(N=Nc2ccc(Br)cc2)cc(C=O)c1O,-8,12,0,12,46*,56*
CCc1c(O)nc(SCC(=O)Nc2ccc(C)cc2)n(C2CCCCC2)c1=O,9,-18,10,1,-9,.
C/C(=N\NC(=O)c1cc2ccccc2cc1O)c1ccc2c(c1)OCO2,-10,13,-1,1,42*,7
CC(C)CC(=O)NC(c1cccs1)c1ccc2cccnc2c1O (centres undefined),.,.,.,.,43*,38*
Nc1nc2c(s1)CCCCCCCCCC2,13,4,0,-4,.,.
CCN(CC)CCCNC(=S)N(CCO)Cc1cc2cc3c(cc2[nH]c1=O)OCCO3,1,11,7,-2,-2,.
Cc1ccc(N=Cc2ccc[nH]2)c(O)c1,-4,8,6,-12,44*,21
CCCC(=O)NC(c1ccc2c(c1)OCO2)c1cc(Cl)c2cccnc2c1O (centres undefined),.,.,.,.,62*,59*
Cc1cc(-c2ccccc2)nc(N/N=C/c2ccc(O)cc2O)n1,14,24,5,-2,41*,75*
NNC(=O)c1cccn(Cc2cccc(C(F)(F)F)c2)c1=O,-13,1,-3,4,-32,.
O=C(NC(=S)NNC(=O)c1cc2ccccc2cc1O)c1ccco1,0,15,-11,7,45*,35
